Entries after “also recorded” stand apart in the source; their conditions may differ. Read-outs that look alike come from different tables or passages of the source. Each block holds one molecule with its values, some of them ahead of it.
What was measured:
[1] = target: T1, mGlu5 (Rattus norvegicus, UniProt P31424); assay type: binding; conditions: for [3H]mPEPy binding after pretreatment, three (5 min) washes: 1 μM pretreatment
Method in brief: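 Whole HEK293A-mGlu5-low cells plated at ~200 000 cells/well on poly-D-lysine. Test compound (1 μM) applied 10 min at RT, with or without UV. Washed either 3 × 5 min or 5 × 1 h at RT in Ca2+ assay buffer. Then ~2 nM [3H]mPEPy for 1 h at RT, ice-cold 0.9% NaCl washes, 0.2 M NaOH lysis overnight, liquid scintillation counting.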

[2] = target: T1, mGlu5; test: Modulation of glutamate concentration-response curves for Ca2+ mobilization; assay type: cell-based
[3] = target: T1, mGlu5; test: Agonist activity in mGlu5 intracellular Ca2+ mobilization; assay type: cell-based; conditions: absence of glutamate
[4] = tested on: purified mGlu5
[5] = target: T1, mGlu5; assay type: cell-based; conditions: for EC80 glutamate inhibition hill slope: HEK293A-mGlu5-low
[6] = target: T1, mGlu5; test: [3H]mPEPy inhibition binding, membranes from HEK293A-mGlu5-low; conditions: for displacement of [3H]mPEPy binding, incubation time 4 h: equilibration time extended to 4 h
Method in brief: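 HEK293A-mGlu5-low membranes with ~2 nM [3H]mPEPy and test compound (0.3 nM–30 μM) in Ca2+ assay buffer, RT, 1 h initially, extended to 4 h. […] Filtration on GF/B, ice-cold 0.9% NaCl/50 mM Tris pH 7.4 washes, scintillation counting.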

[7] = target: T1, mGlu5; test: Agonist Ca2+ mobilization after acute NAM exposure and extensive washes; assay type: cell-based; conditions: for ΔEmax: change after azido-alkyne 8 (1uM)

T1 sequence (P31424 21-1203): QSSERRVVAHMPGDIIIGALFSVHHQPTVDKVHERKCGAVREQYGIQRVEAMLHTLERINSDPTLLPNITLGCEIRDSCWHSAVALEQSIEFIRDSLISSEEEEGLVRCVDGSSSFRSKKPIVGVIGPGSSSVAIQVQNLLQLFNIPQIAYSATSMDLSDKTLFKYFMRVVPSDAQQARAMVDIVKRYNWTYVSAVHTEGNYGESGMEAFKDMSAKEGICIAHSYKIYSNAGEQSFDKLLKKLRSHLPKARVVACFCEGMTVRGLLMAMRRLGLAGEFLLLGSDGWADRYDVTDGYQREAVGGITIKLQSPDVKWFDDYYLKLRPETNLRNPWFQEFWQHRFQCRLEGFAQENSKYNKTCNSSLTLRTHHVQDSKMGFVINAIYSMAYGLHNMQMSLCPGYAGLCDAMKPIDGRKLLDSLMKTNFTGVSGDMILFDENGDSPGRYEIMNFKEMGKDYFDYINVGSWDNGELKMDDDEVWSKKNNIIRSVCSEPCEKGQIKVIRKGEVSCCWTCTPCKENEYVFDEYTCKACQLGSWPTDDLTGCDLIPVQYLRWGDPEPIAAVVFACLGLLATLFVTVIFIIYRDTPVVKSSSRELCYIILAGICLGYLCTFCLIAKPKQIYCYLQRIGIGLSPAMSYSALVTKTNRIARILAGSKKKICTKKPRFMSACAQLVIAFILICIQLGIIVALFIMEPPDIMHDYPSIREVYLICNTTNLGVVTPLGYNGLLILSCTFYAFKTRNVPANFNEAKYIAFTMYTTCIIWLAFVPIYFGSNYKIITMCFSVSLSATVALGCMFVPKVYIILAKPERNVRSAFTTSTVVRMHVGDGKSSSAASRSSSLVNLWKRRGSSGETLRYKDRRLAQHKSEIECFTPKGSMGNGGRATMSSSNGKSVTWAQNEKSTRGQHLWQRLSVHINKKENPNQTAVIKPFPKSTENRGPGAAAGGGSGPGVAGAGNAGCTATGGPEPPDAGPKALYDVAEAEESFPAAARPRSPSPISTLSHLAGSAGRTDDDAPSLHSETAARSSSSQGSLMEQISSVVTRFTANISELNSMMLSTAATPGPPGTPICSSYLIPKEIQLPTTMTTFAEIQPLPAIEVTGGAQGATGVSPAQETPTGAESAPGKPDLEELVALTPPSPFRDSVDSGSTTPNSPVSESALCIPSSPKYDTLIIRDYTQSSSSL

[3H]mPEPy binding after pretreatment, three (5 min) washes [1]: significantly reduced
[3H]mPEPy binding after extensive wash protocol (five 1 h washes) ([1]; absence of UV irradiation): concentration-dependently inhibited
fold increase of affinity estimate with 30 min versus 1 min preincubation [2]: ~ 10 fold
effect on glutamate maximal functional response ([2]; 1 min pre-exposure): complete inhibition
Kb ([2]; affinity estimate pKB, 30 min preincubation, photoprobe preincubation 30 min): 36.3 nM
affinity estimate (pKB) fold difference to benzyl ether derivative 3 ([2]; allosteric interaction assay, 1 min): ≤ 5 fold
IC50 [5]: 647 nM
Kb [5]: 891 nM
fold less potent than lead NAM 2 at inhibiting EC80 glutamate response [5]: ~ 5 fold
EC80 glutamate inhibition hill slope [5]: −0.91 ± 0.23
Ki [6]: 25.1 nM
displacement of [3H]mPEPy binding ([6]; initial assay conditions): incomplete displacement
fold higher mGlu5 binding affinity relative to lead NAM 2 ([6]; radioligand inhibition binding): 2 fold
Structure (SMILES): COc1cc(O)c(C(=O)c2ccccc2)cc1S(=O)(=O)O [compound 4]
intrinsic agonist activity at mGlu5 [3]: No evidence of agonist activity; also recorded: no intrinsic agonist activity
Cy5.5 in-gel fluorescence of mGlu5 dimer band ([4]; absence of a competitor, versus vehicle): significantly increase
displacement of [3H]mPEPy binding, incubation time 4 h [6]: complete displacement; also recorded: fully displaced

effect of pre-exposure on potency or maximal response to glutamate or VU0424465 ([7]; 10 min exposure followed by five extended washes): no effect
EC80 glutamate inhibition hill slope [5]: −1.53 ± 0.18
EC80 glutamate inhibition pKB ([5]; operational model of allosterism applied to EC80 glutamate inhibition curves): 7.97 ± 0.16
displacement of [3H]mPEPy binding, incubation time 4 h [6]: no effect
Structure (SMILES): Cc1cccc(C#Cc2ccccc2)n1 [6 (MPEP), MPEP, reference compound]
[3H]mPEPy binding after pretreatment, three (5 min) washes [1]: reduced [^3H]mPEPy binding to a similar extent
inhibition of mGlu5 photoaffinity labeling of the clickable photoprobes ([4]; saturating concentration (10 μM)): did not inhibit

pEC50 (untreated) ([7]; HEK293A-mGlu5-low, untreated): 6.60 ± 0.18
pKA ([7]; equilibrium dissociation constant of the agonist, receptor depletion with azido-alkyne 8 (1uM)): 6.17 ± 0.25
pEC50 (treated) ([7]; treated with azido-alkyne 8 (1uM)): 6.11 ± 0.23
Structure (SMILES): C[C@@H](NC(=O)c1ccc(C#Cc2cccc(F)c2)cn1)C(C)(C)O [VU0424465]
ΔEmax [7]: −18.3 ± 10.8 percentage of the maximum response to glutamate

Structure (SMILES): N[C@@H](CCC(=O)O)C(=O)O [glutamate]
ΔEmax [7]: −46.3 ± 18.3 percentage of the maximum response to glutamate

Source: paper PMC4981245 (ACS chemical biology, 2016)
